ERp5 inh = blocks human ERp5 reductase activity on insulin. Q15084. ERp5 insulin aggregation, absorbance 650 nm, 90 min. inhibition, % at 9.99 µM. hit rate 0.05% among 350,000. AID 651711;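 active = mean replicate inhibition above about 25%, with every replicate also reaching it, limit read from the data, passing the limit was not always enough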
SIRT5 block = sirtuin-5 (human) deacylase inhibition; hit rate 1.1% among 330,000; inhibition, % at 15 µM; Purified SirT5, succinyl-peptide AMC, trypsin-coupled fluorescence; Q9NXA8; in the data active = inhibition above about 15%
Target sequence (Q9NXA8 whole entry, looked up): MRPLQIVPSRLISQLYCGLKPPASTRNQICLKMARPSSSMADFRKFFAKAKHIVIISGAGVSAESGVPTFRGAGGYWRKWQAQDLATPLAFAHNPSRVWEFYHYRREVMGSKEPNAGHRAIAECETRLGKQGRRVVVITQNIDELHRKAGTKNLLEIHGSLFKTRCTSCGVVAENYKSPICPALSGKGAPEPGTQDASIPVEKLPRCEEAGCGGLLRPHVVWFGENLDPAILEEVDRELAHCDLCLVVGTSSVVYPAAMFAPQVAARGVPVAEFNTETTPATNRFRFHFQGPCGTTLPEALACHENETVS
PDI inh = blocks human protein disulfide isomerase activity; P07237; PDI insulin aggregation turbidity, A650, 90 min; AID 588391; inhibition, % at 10 µM; hit rate 0.052% among 350,000;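 active = mean inhibition across replicates of 30% or more, whatever share of single replicates reach that level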
S100A4 MyoIIA = S100A4-myosin IIA interaction inhibition | S100A4/TAMRA-MyoIIA peptide fluorescence polarization | hit rate 0.14% among 360,000 | inhibition, % at 10.7 µM | P26447;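 active = mean inhibition of at least 70% across replicates, with every replicate also reaching that level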
Target sequence (P26447 whole entry, looked up): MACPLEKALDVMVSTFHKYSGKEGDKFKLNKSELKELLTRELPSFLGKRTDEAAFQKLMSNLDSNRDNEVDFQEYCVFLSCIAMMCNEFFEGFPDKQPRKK
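Test system – S100A4 monomer (human) · Compound – single-point compound testing · Schedule – 5 min incubation before reading · Probe or stimulus – TAMRA-labelled myosin IIA heavy-chain peptide probe, 5 nM · Benchmarks – neutral control DMSO, positive control TFP · Medium – Calcium-containing HEPES buffer, pH 7.2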
GSIS activator = GLuc luminescence reporter in INS-1E cells, primary screen for activators of glucose-dependent secretion of insulin; INS-1E GLuc reporter insulin secretion, 2-3 h; activation, % at 16.6 µM; hit rate 0.61% among 370,000; AID 743287;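 active = lowest replicate activation of at least 40%, so every replicate reaches that level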;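 also: 0% = median of neutral control wells and 100% = median of IBMX positive control wells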
An asterisk follows results filed as active; . = no result shown; ! = a repeat was not active. Most compounds without a hit are left out; they make up all but 1.5% or so of the library.

SMILES | ERp5 inh | SIRT5 block | PDI inh | S100A4 MyoIIA | GSIS activator
Cc1ccc(S(=O)(=O)Nc2ccc3c(c2)C(=O)N([C@H](C)CO)C[C@@H](C)[C@@H](CN(C)C(=O)NC(C)C)OCCCC[C@@H](C)O3)cc1 | -1.5 | 7.1 | . | 106.9* | -30.8
O=C(NCCS(=O)(=O)NCCc1ccccc1)c1ccccc1 | -0.8 | 3.8 | 14.9 | -0.3 | 17.6
CS(=O)(=O)N1CC2(C1)[C@@H](c1ccccc1)[C@@H](CO)N2C(=O)C1CCC1 | . | . | . | . | 8.1
CC(C)(C)c1ccccc1OCC(O)CN1CCN(c2ccccn2)CC1 (stereo not drawn) | 0.0 | 2.0 | 6.3 | -0.2 | 63.4*
CC(=C/c1ccccc1)/C=N/NC(=O)c1cccs1 | 8.3 | 1.1 | -13.9 | 18.1 | -23.4
Cc1csc(NC(=O)Cc2ccccc2[N+](=O)[O-])n1 | 2.0 | 16.8* | -3.4 | -0.5 | .
O=C1NC(c2ccccc2)c2c(-c3ccccc3)n[nH]c21 (stereo not drawn) | -1.7 | 1.1 | . | 1.5 | 54.2*
O=C(O)c1c2c(nc3ccccc13)/C(=C/c1cccc([N+](=O)[O-])c1)CCC2 | -7.0 | 97.1* | -4.7 | 1.1 | 13.6
Cn1c(=O)c2c(nc(OCCc3ccccc3)n2C)n(C)c1=O | -1.1 | 25.8* | -2.9 | -2.4 | 10.0
Cc1ccccc1OCC(O)CN1CCCCC1 (stereo not drawn) | 3.0 | -1.6 | 7.6 | 4.0 | -2.5
COc1ccccc1-c1cnc2c(c1)C(=O)N([C@H](C)CO)C[C@@H](C)[C@@H](CN(C)C(C)=O)O2 | 1.2 | -0.9 | . | -6.3 | 42.5*
COc1cc2c(cc1OC)C(c1c(Cl)cccc1Cl)NC(=O)C2 (stereo not drawn) | 18.5 | 26.2* | -2.6 | -1.9 | -5.3
COc1ccc(C(=O)c2ccc(OC)c(OC)c2)cc1OC | . | . | 12.6 | . | .
C[C@@H]1CN([C@H](C)CO)C(=O)Cc2cc(NS(C)(=O)=O)ccc2O[C@@H]1CN(C)C(=O)NC1CCCCC1 | -4.8 | -3.0 | . | 1.7 | 13.3
C/C=C1\COC(C(=O)NCc2cccc(OC)c2OC)(C(F)(F)F)C=C1C=C1CCCCC1 (stereo not drawn) | 0.1 | -0.4 | 6.0 | -0.8 | 72.7*
Cc1ccc(-c2nnc(N3CCN(C(=O)CN4C(=O)c5ccccc5C4=O)CC3)c3ccccc23)cc1 | . | . | 0.3 | . | 52.9*
O=C(C#Cc1ccccc1)Nc1ccccc1F | -3.1 | -1.8 | -5.7 | -2.5 | 22.0
COc1ccc(-c2ccc(=O)[nH]n2)cc1 | 3.3 | -2.2 | 1.8 | -3.4 | 22.0
CC(C)(CO)CNC(=O)CCc1nnc(CCCc2ccccc2)o1 | -16.0 | 2.7 | 1.7 | 4.2 | -3.5
CO[C@H]1CN(C)C(=O)c2ccc(NS(=O)(=O)c3ccccc3)cc2OC[C@@H](C)N(Cc2cccnc2)C[C@@H]1C | -10.7 | 1.8 | . | 7.9 | -12.8
COc1cccc(-c2ccc([C@@H]3[C@H](CO)N4CCCCN(C(=O)c5ccc(F)cc5)C[C@@H]34)cc2)c1 | -0.8 | 5.7 | . | 112.9* | -22.9
C[C@@H]1CN([C@@H](C)CO)C(=O)c2cccc(NC(=O)c3nc4ccccc4s3)c2O[C@H]1CN(C)Cc1ccc(C(F)(F)F)cc1 | 0.7 | 22.4* | . | -34.1 | 7.5
O=C(C[C@@H]1C[C@H]2c3cc(NS(=O)(=O)c4ccc(F)cc4)ccc3O[C@H]2[C@H](CO)O1)NCc1ccccc1F | -3.3 | 3.1 | . | -0.1 | -21.1
CCNC(=O)[C@H]1[C@H](CO)[C@H]2Cn3c(ccc(-c4ccccc4F)c3=O)[C@@H]1N2CC | -2.3 | -3.3 | . | -3.1 | 8.6
C[C@H](O)C#Cc1cnc2c(c1)C(=O)N([C@@H](C)CO)C[C@H](C)[C@H](CN(C)Cc1cccc(F)c1)O2 | 6.9 | -0.8 | . | -1.7 | 35.9
SMILES | ERp5 inh | SIRT5 block | PDI inh | S100A4 MyoIIA | GSIS activator
CCOc1ccccc1N(C)C(=O)c1cn(CC)c(=O)c2cc(OC)c(OC)cc12 | -10.8 | 20.2* | -9.0 | -0.9 | 18.2
COc1cc(/C=N/Nc2cc(C)nc(NS(=O)(=O)c3ccc(C)cc3)n2)ccc1O | 1.4 | 0.2 | 27.6 | 2.9 | 45.7*
O=c1c(O)c(-c2ccc(O)cc2)oc2cc(O)cc(O)c12 | -1.2 | 0.8 | . | -1.1 | 10.8
O=C(Nc1ccc(F)cc1)Nc1ccc2c(c1)[C@H]1C[C@H](CC(=O)N3CCOCC3)O[C@H](CO)[C@H]1O2 | -3.1 | -3.9 | . | -3.3 | -2.6
C[C@H](CO)N1C[C@H](C)[C@@H](CN(C)Cc2ccc(Oc3ccccc3)cc2)Oc2ccc(NS(=O)(=O)c3ccc(Cl)cc3)cc2CC1=O | 14.4 | 18.9* | . | -42.2 | -6.4
COc1ccc(OC)c(NC(=O)C2CCN(S(=O)(=O)c3cccs3)CC2)c1 | . | . | -13.1 | . | -7.2
CC(C(=O)Nc1ccccc1)N(C)Cc1cccs1 (stereo not drawn) | 3.8 | -4.4 | 3.3 | -5.9 | 33.3
O=C(N[C@@H]1CC[C@@H](CC(=O)N2CCN(c3ccccc3)CC2)O[C@H]1CO)c1ccncc1 | -2.7 | -1.0 | . | -7.9 | 4.5
Cc1cc(C)cc(N(C(=O)c2csnn2)C(C(=O)NC(C)(C)C)c2ccccn2)c1 (stereo not drawn) | 5.9 | 25.9* | -7.9 | 10.7 | -4.3
CO[C@H]1CN(C)C(=O)c2cc(NC(C)=O)ccc2OC[C@H](C)N(Cc2ccccc2F)C[C@H]1C | -5.2 | 1.5 | . | 13.4 | -9.7
COC(=O)C1=CN(Cc2ccc(OC)c(OC)c2)C=C(C(=O)OC)C1c1ccc(O)cc1 | 2.8 | -14.7 | 2.4 | -2.7 | 21.9
CCOc1ccc(C(C)C)cc1S(=O)(=O)n1ccnc1C | 0.9 | 16.7* | -3.8 | 5.7 | 4.1
C[C@@H]1CN([C@@H](C)CO)C(=O)c2cc(NS(=O)(=O)c3ccc(Cl)cc3)ccc2O[C@@H](C)CCCCO[C@@H]1CN(C)Cc1ccc(C(F)(F)F)cc1 | 4.3 | 18.2* | . | 16.1 | -29.5
C[C@H]1CN([C@@H](C)CO)C(=O)c2cccc(NC(=O)c3nc4ccccc4s3)c2O[C@@H]1CN(C)Cc1ccccc1 | -9.5 | 3.5 | . | -14.1 | -15.1
CC(=O)Nc1ccc(NC(=O)CSc2nc(=O)n3cccc(C)c3n2)cc1 | 8.3 | 0.0 | 32.3* | -1.2 | 22.6
COc1cccc(NC(=O)N(C)C[C@@H]2OCc3ccccc3-c3c(n(C)c4ccccc34)C(=O)N([C@@H](C)CO)C[C@H]2C)c1 | 1.4 | 4.4 | . | -8.5 | -23.2
C[C@@H]1CCCCO[C@H](CN(C)S(=O)(=O)c2ccccc2)[C@@H](C)CN([C@@H](C)CO)C(=O)c2cc(NC(=O)C3CCCCC3)ccc2O1 | -0.1 | 16.3* | . | 0.3 | -19.2
CC(C)NC(=O)N[C@H]1CC[C@H](CCNC(=O)C2CCCC2)O[C@@H]1CO | 2.4 | 24.7* | . | -4.0 | 1.2
CCOC(=O)N1CCC(NC(=O)Cn2nc(-c3ccccc3)ccc2=O)CC1 | -0.4 | 17.7* | 5.9 | -1.1 | -2.7
